Laboratory results taken from ChEMBL document CHEMBL1126715, “Synthesis and tissue distribution of (m-[125I]iodobenzyl)trozamicol ([125I]MIBT): potential radioligand for mapping central cholinergic innervation” (J Med Chem, 1993).

Legend:
Rattus norvegicus [1] = species on record: Rattus norvegicus; experiment: Tissue distribution in rat lung after 60 minutes (n=3); format: ADME, organism-based; details: in vivo, 1 h
Summary of the method: (§1)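 Male Wistar rats (200-350 g) under ether anesthesia; radiotracer (3-5 μCi in 0.1 mL 50% aqueous ethanol) given iv. At 5, 30, 60 and 180 min, blood was drawn by cardiac puncture and animals were killed by cardiectomy. Organs were weighed and γ-counted against a 1:100 dilution of the injected dose. Results are given as % injected dose/g tissue; ratios are taken between tissue levels.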

Rattus norvegicus [2] = species on record: Rattus norvegicus; experiment: Tissue distribution in rat spleen after 30 minutes (n=3); format: ADME, organism-based; details: in vivo, 0.5 h; summary of the method: as §1
Rattus norvegicus [3] = species on record: Rattus norvegicus; experiment: Tissue distribution in rat thyroid after 5 minutes (n=3); format: ADME, organism-based, Thyroid gland; details: in vivo
Summary of the method: (§2)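 Male Wistar rats (200-350 g) under ether, iv [125I]tracer (3-5 μCi in 0.1 mL 50% aqueous EtOH). At 5, 30, 60 or 180 min, blood taken by cardiac puncture and the rat killed by cardiectomy. Organs weighed and γ-counted against 1:100 dilutions of the injected dose; results in % injected dose/g, with range.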

Rattus norvegicus [4] = species on record: Rattus norvegicus; experiment: Tissue distribution in rat kidney after 5 minutes (n=3); format: ADME, organism-based; details: in vivo; summary of the method: as §1
Rattus norvegicus [5] = species on record: Rattus norvegicus; experiment: Ratio of tissue distribution between rat brain and blood after 30 min; format: ADME, organism-based; details: 0.5 h
Summary of the method: (§3)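 Male Wistar rats (200-350 g) under ether anesthesia, iv radiotracer (3-5 μCi in 0.1 mL 50% aqueous ethanol). At 5, 30, 60, 180 min blood taken by cardiac puncture, animal killed by cardiectomy; organs weighed, γ-counted against 1:100 injected-dose dilution; % injected dose/g tissue; brain/blood ratio.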

Rattus norvegicus [6] = species on record: Rattus norvegicus; experiment: Tissue distribution in rat gonads after 180 minutes (n=3); format: ADME, organism-based, Gonad; details: in vivo, 3 h; summary of the method: as §1
[7] = Ratio of effect of vesamicol on the accumulation between rat heart and blood in group 2; format: ADME, organism-based
Summary of the method: (§4)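 Male Wistar rats (n = 4/group) given iv vehicle (100 μL 50% aqueous EtOH) or dl-vesamicol (1.01 μmol/kg); 15 min later iv radiotracer (2.0 μCi in 100 μL 50% aqueous EtOH); killed 30 min post-tracer. Blood by cardiac puncture, organs weighed and γ-counted vs 1:100 injected-dose dilution; % dose/g tissue (range); tissue/blood ratios.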

Rattus norvegicus [8] = species on record: Rattus norvegicus; experiment: Tissue distribution in rat spleen after 180 minutes (n=3); format: ADME, organism-based; details: in vivo, 3 h; summary of the method: as §1
Rattus norvegicus [9] = species on record: Rattus norvegicus; experiment: Ratio of tissue distribution between rat heart and blood after 30 min; format: ADME, organism-based; details: other tissue, 0.5 h; summary of the method: as §1
Rattus norvegicus [10] = species on record: Rattus norvegicus; experiment: Tissue distribution in rat spleen after 60 minutes (n=3); format: ADME, organism-based; details: in vivo, 1 h; summary of the method: as §1
Rattus norvegicus [11] = species on record: Rattus norvegicus; experiment: Tissue distribution in rat lung after 180 minutes (n=3); format: ADME, organism-based; details: in vivo, 3 h; summary of the method: as §2
Rattus norvegicus [12] = species on record: Rattus norvegicus; experiment: Tissue distribution in rat kidney after 180 minutes (n=3); format: ADME, organism-based; details: in vivo, 3 h; summary of the method: as §1
Rattus norvegicus [13] = species on record: Rattus norvegicus; experiment: Effect of vesamicol on the accumulation in rat heart in group 1 […]; format: ADME, organism-based; details: in vivo; summary of the method: as §4
Rattus norvegicus [14] = species on record: Rattus norvegicus; experiment: Tissue distribution in rat thyroid after 60 minutes (n=3); format: ADME, organism-based, Thyroid gland; details: in vivo, 1 h; summary of the method: as §1
Rattus norvegicus [15] = species on record: Rattus norvegicus; experiment: Effect of vesamicol on the accumulation in rat gonads in group 1 (n=3); format: ADME, organism-based; details: in vivo
Rattus norvegicus [16] = species on record: Rattus norvegicus; experiment: Tissue distribution in rat muscle after 5 minutes (n=3); format: ADME, organism-based; details: in vivo; summary of the method: as §1
Rattus norvegicus [17] = species on record: Rattus norvegicus; experiment: Tissue distribution in rat muscle after 60 minutes (n=3); format: ADME, organism-based; details: in vivo, 1 h; summary of the method: as §2
Rattus norvegicus [18] = species on record: Rattus norvegicus; experiment: Tissue distribution in rat lung after 5 minutes (n=3); format: ADME, organism-based; details: in vivo; summary of the method: as §1
Rattus norvegicus [19] = species on record: Rattus norvegicus; experiment: Tissue distribution in rat muscle after 180 minutes (n=3); format: ADME, organism-based; details: in vivo, 3 h; summary of the method: as §1
Rattus norvegicus [20] = species on record: Rattus norvegicus; experiment: Effect of vesamicol on the accumulation in rat blood in group 2 (n=3); format: ADME, organism-based; details: in vivo; summary of the method: as §4
Rattus norvegicus [21] = species on record: Rattus norvegicus; experiment: Tissue distribution in rat kidney after 30 minutes (n=3); format: ADME, organism-based; details: in vivo, 0.5 h; summary of the method: as §1
Rattus norvegicus [22] = species on record: Rattus norvegicus; experiment: Effect of vesamicol on the accumulation in rat kidney in group 1 (n=3); format: ADME, organism-based; details: in vivo
[23] = Ratio of effect of vesamicol on the accumulation between rat heart and blood in group 1; format: ADME, organism-based; summary of the method: as §4
Rattus norvegicus [24] = species on record: Rattus norvegicus; experiment: Tissue distribution in rat liver after 30 minutes (n=3); format: ADME, organism-based; details: in vivo, 0.5 h; summary of the method: as §1
Rattus norvegicus [25] = species on record: Rattus norvegicus; experiment: Effect of vesamicol on the accumulation in rat liver in group 2 (n=3); format: ADME, organism-based; details: in vivo
Rattus norvegicus [26] = species on record: Rattus norvegicus; experiment: Tissue distribution in rat gonads after 5 minutes (n=3); format: ADME, organism-based, Gonad; details: in vivo; summary of the method: as §1
Rattus norvegicus [27] = species on record: Rattus norvegicus; experiment: Tissue distribution in rat spleen after 5 minutes (n=3); format: ADME, organism-based; details: in vivo; summary of the method: as §2
Rattus norvegicus [28] = species on record: Rattus norvegicus; experiment: Tissue distribution in rat blood after 30 minutes (n=3); format: ADME, organism-based; details: in vivo, 0.5 h; summary of the method: as §1
Rattus norvegicus [29] = species on record: Rattus norvegicus; experiment: Effect of vesamicol on the accumulation in rat blood in group 1 (n=3); format: ADME, organism-based; details: in vivo
Rattus norvegicus [30] = species on record: Rattus norvegicus; experiment: Tissue distribution in rat brain after 5 minutes (n=3); format: ADME, organism-based; details: in vivo; summary of the method: as §1
[31] = Ratio of effect of vesamicol on the accumulation between rat brain and blood in group 1; format: ADME, organism-based; summary of the method: as §4
Rattus norvegicus [32] = species on record: Rattus norvegicus; experiment: Tissue distribution in rat blood after 60 minutes (n=3); format: ADME, organism-based; details: in vivo, 1 h; summary of the method: as §2
Rattus norvegicus [33] = species on record: Rattus norvegicus; experiment: Ratio of tissue distribution between rat brain and blood after 180 min; format: ADME, organism-based; details: 3 h; summary of the method: as §3
Rattus norvegicus [34] = species on record: Rattus norvegicus; experiment: Tissue distribution in rat lung after 30 minutes (n=3); format: ADME, organism-based; details: in vivo, 0.5 h; summary of the method: as §1
Rattus norvegicus [35] = species on record: Rattus norvegicus; experiment: Tissue distribution in rat brain after 180 minutes (n=3); format: ADME, organism-based; details: in vivo, 3 h; summary of the method: as §2
Rattus norvegicus [36] = species on record: Rattus norvegicus; experiment: Effect of vesamicol on the accumulation in rat spleen in group 2 (n=3); format: ADME, organism-based; details: in vivo; summary of the method: as §4

O[C@@H]1CCN(Cc2cccc([125I])c2)C[C@H]1N1CCC(c2ccccc2)CC1 (stereo in doubt; (-))
Dose/g (Rattus norvegicus [1]): 2.41% | Dose/g (Rattus norvegicus [2]): 1.24% | Dose/g (Rattus norvegicus [3]): 2.67% | Dose/g (Rattus norvegicus [4]): 3.71% | Ratio (Rattus norvegicus [5]): 9.06 | Dose/g (Rattus norvegicus [6]): 0.2% | Kp [7]: 2.4 | Dose/g (Rattus norvegicus [8]): 1.28% | Ratio (Rattus norvegicus [9]): 6.87 | Dose/g (Rattus norvegicus [10]): 1.17% | Dose/g (Rattus norvegicus [11]): 2.01% | Dose/g (Rattus norvegicus [12]): 3.27% | Dose/g (Rattus norvegicus [13]): 0.59% | Dose/g (Rattus norvegicus [14]): 5.87% | Dose/g (Rattus norvegicus [15]): 0.15% | Dose/g (Rattus norvegicus [16]): 0.46% | Dose/g (Rattus norvegicus [17]): 0.28% | Dose/g (Rattus norvegicus [18]): 5.9% | Dose/g (Rattus norvegicus [19]): 0.27% | Dose/g (Rattus norvegicus [20]): 0.12% | Dose/g (Rattus norvegicus [21]): 3.53% | Dose/g (Rattus norvegicus [22]): 2.45% | Kp [23]: 2.75 | Dose/g (Rattus norvegicus [24]): 2.35% | Dose/g (Rattus norvegicus [25]): 1.89% | Dose/g (Rattus norvegicus [26]): 0.19% | Dose/g (Rattus norvegicus [27]): 1.04% | Dose/g (Rattus norvegicus [28]): 0.11% | Dose/g (Rattus norvegicus [29]): 0.11% | Dose/g (Rattus norvegicus [30]): 0.92% | Kp [31]: 6.45 | Dose/g (Rattus norvegicus [32]): 0.1% | Ratio (Rattus norvegicus [33]): 9.87 | Dose/g (Rattus norvegicus [34]): 3.21% | Dose/g (Rattus norvegicus [35]): 0.92% | Dose/g (Rattus norvegicus [36]): 0.8%
